Results taken from ChEMBL document CHEMBL1123221, “Dihydropyridazinone cardiotonics: the discovery and inotropic activity of 1,3-dihydro-3,3-dimethyl-5-(1,4,5,6-tetrahydro-6-oxo-3-pyridazinyl)-2H -indol-2-one” (J Med Chem, 1986).

Tests used:
[1] = species on record: Felis catus; assay: Compound was evaluated for inotropic activity in cat papillary muscles at concentration of (10e -6)M; format: functional, Papillary muscle
Method in brief: (§1)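 Isolated cat papillary muscles under 1.0 g base-line tension, field-stimulated with square-wave pulses (2.0 ms, 12/min, 20% above threshold). Equilibrated 60 min. Each muscle was checked with 10^-6 M isoproterenol for 3 min and rejected if the response was under 120% of control, then washed and stabilized 30 min. Test compound given cumulatively (10^-7–10^-4 M) at 30-min intervals; contractility increase recorded.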

[2] = species on record: Felis catus; assay: Compound was evaluated for inotropic activity in cat papillary muscles at concentration of (10e -4)M; format: functional, Muscle tissue; method in brief: as §1
[3] = test system: Canis familiaris; assay: Compound was tested for cardiovascular profile in conscious dogs at dose of 500 ug/kg po; format: functional, Canis lupus familiaris, Heart
Method in brief: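 Conscious, chronically instrumented dogs fasted 18 h; drug or lactose placebo given orally in 000 gelatin capsules. Contractility index was LV dP/dt60 (first derivative of left ventricular pressure at 60 mmHg); heart rate and LV systolic pressure also monitored.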

[4] = test system: Canis familiaris; assay: Evaluated for percent increase in heart rate in anesthetized dogs; format: functional, Canis lupus familiaris
Method in brief: (§2)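 Right ventricular contractility measured by strain-gauge arch at 50 g tension; femoral arterial pressure and heart rate also recorded. Increasing log doses given iv at 5-min intervals, with peak responses recorded. ED50 by linear regression (mean ± SEM). Heart rate and MAP are % changes at the inotropic ED50.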

[5] = test system: Canis familiaris; assay: Evaluated for percent decrease in maximum arterial blood pressure in anesthetized dogs; format: functional, Canis lupus familiaris; method in brief: as §2
[6] = test system: Canis familiaris; assay: Tested for cardiovascular contractility in anesthetized dogs; format: functional; conditions: Canis lupus familiaris; method in brief: as §2
[7] = species on record: Felis catus; assay: Compound was evaluated for inotropic activity in cat papillary muscles at concentration of (10e -5)M; format: functional, Papillary muscle; method in brief: as §1
[8] = test system: Canis familiaris; assay: Compound was evaluated for percent increase in heart rate in anesthetized dogs; format: functional, Canis lupus familiaris
Method in brief: (§3)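 Mongrel dogs of either sex (7–14 kg), pentobarbital-anesthetized (35 mg/kg iv), ventilated, kept at 37–38 °C. Right ventricular contractility measured by strain-gauge arch at 50 g tension; femoral arterial pressure and heart rate also recorded. Increasing log doses given iv at 5-min intervals, with peak responses recorded. ED50 by linear regression (mean ± SEM). Heart rate and MAP are % changes at the inotropic ED50.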

[9] = test system: Canis familiaris; assay: Compound was evaluated for percent decrease in maximum arterial blood pressure in anesthetized dogs; format: functional, Canis lupus familiaris, Artery; set-up: scale not given: the % may be the effect or the level left; method in brief: as §3
[10] = test system: Canis familiaris; assay: Compound was tested for cardiovascular profile in conscious dogs at dose of 50 ug/kg po
[11] = species on record: Felis catus; assay: Compound was evaluated for inotropic activity in cat papillary muscles at concentration of (10e-5) M; format: functional, Papillary muscle; method in brief: as §1
[12] = test system: Canis familiaris; assay: Compound was tested for cardiovascular profile in conscious dogs at dose of 25 ug/kg po
[13] = species on record: Felis catus; assay: Compound was evaluated for inotropic activity in cat papillary muscles at concentration of (10e-6) M; format: functional, Papillary muscle; method in brief: as §1
[14] = test system: Canis familiaris; assay: Compound was tested for cardiovascular profile in conscious dogs at dose of 400 ug/kg po
[15] = test system: Canis familiaris; assay: Compound was tested for cardiovascular profile in conscious dogs at dose of 100 ug/kg po
[16] = Half-life measured by the effect on contractility after oral administration of 25 ug/kg in dog; conditions: in vivo, 0.025 mg/kg
[17] = Oral bioavailability determined in dog; format: ADME, organism-based, Canis lupus familiaris; conditions: in vivo
[18] = Half-life in dog; conditions: in vivo
[19] = test system: Canis familiaris; assay: Percent increase in contractility by administration of 500 ug/kg in conscious dog model; format: functional, Canis lupus familiaris
Method in brief: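 Conscious, chronically instrumented dogs fasted 18 h; drug or lactose placebo given orally in 000 gelatin capsules. Contractility index was LV dP/dt60 (first derivative of left ventricular pressure at 60 mmHg); heart rate and LV systolic pressure also monitored. Peak response generally taken 150 min post-dose; mean ± SEM of four experiments.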

| SMILES | Contractile force (% of control) [2] [%] | Increase [4] [%] | Decrease [5] [%] | ED50 [6] [mg/kg] | further results |
| --- | --- | --- | --- | --- | --- |
| O=C1CCC(c2ccc3c(c2)CCC(=O)N3)=NN1 | 154 | 18.5 | 8.7 | 0.0033 | Control [1]: 150%; Percent of control [3]: 157%; Contractility (% of control) [7]: 156% |
| CC1CC(c2ccc3c(c2)C(C)(C)C(=O)N3)=NNC1=O (stereo not drawn) |  | 13 | 20 | 0.015 |  |
| CCC1(CC)C(=O)Nc2ccc(C3=NNC(=O)CC3)cc21 |  | 8.9 | 7.5 | 0.741 |  |
| CC1CC(=O)NN=C1c1ccc2c(c1)C(C)(C)C(=O)N2C (stereo not drawn) |  | 21.4 | 26 | 0.0044 |  |
| CN1N=C(c2ccc3c(c2)CC(=O)N3)CCC1=O |  | 11 | 7 | 0.271 |  |
| CC1CC(=O)NN=C1c1ccc2c(c1)C(C)(C)C(=O)N2 (stereo not drawn) |  |  |  | 0.0032 | Control [8]: 16%; Control [9]: 26%; Control [10]: 150% |
| CCC1C(=O)Nc2ccc(C3=NNC(=O)CC3)cc21 (stereo not drawn) |  | 18 | 12 | 0.071 |  |
| O=C1CCC(c2ccc3c(c2)CCCC(=O)N3)=NN1 | 139 | 12 | 18 | 0.0052 | Control [1]: 121%; Percent of control [3]: 131%; Contractility (% of control) [7]: 137% |
| CN1C(=O)C(C)(C)c2cc(C3=NNC(=O)CC3)ccc21 |  | 8 | 13 | 0.052 |  |
| CC(=O)Nc1ccc(C2=NNC(=O)CC2C)cc1 (stereo not drawn) | 216 | 11.7 | 16.6 | 0.002 | Control [11]: 183%; Control [12]: 170%; Control [13]: 167% |
| CC(=O)Nc1ccc(C2=NNC(=O)CC2)cc1 | 141 | 5 | 6 | 0.0116 | Percent of control [3]: 132%; Contractility (% of control) [7]: 128% |
| CCCC1(C)C(=O)Nc2ccc(C3=NNC(=O)CC3)cc21 (stereo not drawn) |  | 9.3 | 9.6 | 0.0198 |  |
| CC1C(=O)Nc2ccc(C3=NNC(=O)CC3)cc21 (stereo not drawn) |  | 8 | 21.8 | 0.0096 | Control [12]: 141% |
| Cc1cc(C2=NNC(=O)CC2)cc2c1NC(=O)C2(C)C |  | 8.5 | 17 | 0.0095 |  |
| CCC1(C)C(=O)Nc2ccc(C3=NNC(=O)CC3C)cc21 (stereo not drawn) |  | 11 | 20 | 0.0148 |  |
| CCC1(C)C(=O)Nc2ccc(C3=NNC(=O)CC3)cc21 (stereo not drawn) |  | 2 | 3.1 | 0.022 | Control [14]: 149% |
| CN1C(=O)CCc2cc(C3=NNC(=O)CC3)ccc21 |  | 26 | 21 | 0.0124 | Control [15]: 134% |
| CC1(C)CC(=O)Nc2ccc(C3=NNC(=O)CC3)cc21 |  | 5.9 | 15 | 0.086 | Percent of control [3]: 133% |
| O=C1CCC(c2ccc3c(c2)CC(=O)N3)=NN1 | 152 | 5.6 | 4.3 | 0.024 | Control [1]: 116%; Percent of control [3]: 164%; Contractility (% of control) [7]: 147% |
| Cc1cc2c(cc1C1=NNC(=O)CC1)C(C)(C)C(=O)N2 |  | 7.9 | 0.5 | 0.04 |  |
| CC1(C)Cc2cc(C3=NNC(=O)CC3)ccc2NC1=O |  | 8.5 | 3 | 0.021 | Percent of control [3]: 116% |
| O=C1CCC(c2ccc3c(c2)CCCN3)=NN1 |  | 37 | 12 | 0.257 |  |
| O=C1CCC(c2ccc(-n3ccnc3)cc2)=NN1 [IMAZODAN] | 173 | 9.5 | 18 | 0.046 | Contractility (% of control) [7]: 147% |
| CC1(C)C(=O)Nc2ccc(C3=NNC(=O)CC3)cc21 [INDOLIDAN] | 169 | 11.8 | 15.2 | 0.0068 | half-life [16]: > 8 h; Control [1]: 134%; Control [12]: 151%; bioavailability [17]: 100%; half-life [18]: 14 h; Contractility (% of control) [7]: 164% |
| Cc1[nH]c(=O)c(C#N)cc1-c1ccncc1 [MILRINONE] | 158 | 9 | 8 | 0.037 | Increase [19]: 62%; Control [11]: 148%; Percent of control [3]: 162% |
